Source: ChEMBL document CHEMBL1150309, “Design, synthesis, and biological evaluation of thiophene analogues of chalcones” (Bioorg Med Chem, 2008)

Experiments:
[1] = system: L1210; assay: Antiproliferative activity against mouse L1210 cells after 2 days; format: functional, cell-based; conditions: L1210, 48 h
In short: (§1)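 Cells suspended at 300,000–500,000 cells/mL of culture medium and mixed 1:1 with dilutions of compound. Incubated 2 days at 37 °C, then cell number counted with a Coulter counter. IC50 is the concentration giving 50% inhibition of proliferation. Values are means from dose–response curves of at least three independent experiments.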

[2] = system: FM3A; assay: Antiproliferative activity against mouse FM3A cells after 2 days; format: functional, cell-based; conditions: 48 h; in short: as §1
[3] = system: MOLT-4; assay: Antiproliferative activity against human MOLT4 cells after 2 days; format: functional, cell-based; conditions: MOLT-4, 48 h; in short: as §1
[4] = system: CCRF-CEM; assay: Antiproliferative activity against human CEM cells after 2 days; format: functional, cell-based; conditions: 48 h; in short: as §1
[5] = system: HeLa; assay: Antiproliferative activity against human HeLa cells after 2 days; format: functional, cell-based; conditions: 48 h; in short: as §1
[6] = Inhibition of bovine brain tubulin polymerization for 20 mins; design: species or system Bos taurus
In short: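 Bovine brain tubulin (10 µM) preincubated with varying compound concentrations in glutamate buffer at 30 °C, then cooled to 0 °C. GTP added and mixtures warmed to 30 °C in cuvettes while assembly was followed by turbidity. IC50 is the concentration that halves the extent of assembly after 20 min.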

[7] = species on record: Bos taurus; assay: Displacement of [3H]colchicine from bovine brain tubulin at 1 uM
In short: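 Bovine brain tubulin (1 µM) incubated with compound at 1 µM and [³H]colchicine at 5 µM. Result is reported as percent inhibition of colchicine binding.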

[8] = system: K562; assay: Cell cycle arrest in human K562 cells assessed as accumulation at G2/M phase at 1.4 uM after 24 hrs by flow cytometry; format: functional
[9] = system: K562; assay: Cell cycle arrest in human K562 cells assessed as accumulation at G0/G1 phase at 1.4 uM after 24 hrs by flow cytometry; format: functional
[10] = system: K562; assay: Cell cycle arrest in human K562 cells assessed as accumulation at S phase at 1.4 uM after 24 hrs by flow cytometry; format: functional
[11] = system: K562; assay: Cell cycle arrest in human K562 cells assessed as accumulation at G2/M phase at 1.7 uM after 24 hrs by flow cytometry; format: functional
[12] = system: K562; assay: Cell cycle arrest in human K562 cells assessed as accumulation at G0/G1 phase at 1.7 uM after 24 hrs by flow cytometry; format: functional
[13] = system: K562; assay: Cell cycle arrest in human K562 cells assessed as accumulation at S phase at 1.7 uM after 24 hrs by flow cytometry; format: functional
[14] = system: K562; assay: Cell cycle arrest in human K562 cells assessed as accumulation at G2/M phase at 1.5 uM after 24 hrs by flow cytometry; format: functional
[15] = system: K562; assay: Cell cycle arrest in human K562 cells assessed as accumulation at G0/G1 phase at 1.5 uM after 24 hrs by flow cytometry; format: functional
[16] = system: K562; assay: Cell cycle arrest in human K562 cells assessed as accumulation at S phase at 1.5 uM after 24 hrs by flow cytometry; format: functional
[17] = system: K562; assay: Cell cycle arrest in human K562 cells assessed as accumulation at G2/M phase at 4.0 uM after 24 hrs by flow cytometry; format: functional
[18] = system: K562; assay: Cell cycle arrest in human K562 cells assessed as accumulation at S phase at 4.0 uM after 24 hrs by flow cytometry; format: functional
[19] = system: K562; assay: Cell cycle arrest in human K562 cells assessed as accumulation at G0/G1 phase at 4.0 uM after 24 hrs by flow cytometry; format: functional

Row | SMILES | IC50 [1] [µM] | IC50 [2] [µM] | IC50 [3] [µM] | IC50 [4] [µM] | IC50 [5] [µM] | IC50 [6] [µM] | inhibition [7] [%] | Activity [8] [%] | Activity [9] [%] | Activity [10] [%] | Activity [11] [%] | Activity [12] [%] | Activity [13] [%] | Activity [14] [%] | Activity [15] [%] | Activity [16] [%] | Activity [17] [%] | Activity [18] [%] | Activity [19] [%]
1 | COc1cc(C(=O)c2ccc(-c3ccc(Cl)cc3)s2)cc(OC)c1OC | 2.2 | 4.6 | 1.3 | 2.3 | 1.5 |  |  |  |  |  |  |  |  |  |  |  |  |  | 
2 | COc1cc(C(=O)c2ccc(-c3cccc([N+](=O)[O-])c3)s2)cc(OC)c1OC | 2.1 | 2.4 | 1.7 | 1.8 | 1.4 |  |  |  |  |  |  |  |  |  |  |  |  |  | 
3 | COc1cc(C(=O)c2ccc(-c3ccsc3)s2)cc(OC)c1OC | 1.3 | 1.8 | 0.37 | 1.3 | 1.1 |  |  |  |  |  |  |  |  |  |  |  |  |  | 
4 | COc1ccc(/C=C/C(=O)c2cc(OC)c(OC)c(OC)c2)cc1OC | 8.1 | 10 | 3.1 | 1.9 | 2 |  |  |  |  |  |  |  |  |  |  |  |  |  | 
5 | COc1ccc(/C=C/C(=O)c2cc(OC)c(OC)c(OC)c2)cc1 | 2.8 | 8.4 | 1.4 | 1.5 | 1.3 |  |  |  |  |  |  |  |  |  |  |  |  |  | 
6 | COc1cc(C(=O)c2ccc(-c3ccccc3Cl)s2)cc(OC)c1OC | 0.75 | 1.7 | 1 | 0.49 | 1.6 |  |  |  |  |  |  |  |  |  |  |  |  |  | 
7 | COc1cc(C(=O)/C=C/c2ccc(F)cc2)cc(OC)c1OC | > 10 | > 10 | > 10 | > 10 | > 10 |  |  |  |  |  |  |  |  |  |  |  |  |  | 
8 | COc1cc(C(=O)c2ccc(-c3ccc(C)cc3)s2)cc(OC)c1OC | 0.49 | 0.47 | 0.38 | 0.36 | 0.41 | 0.8 | 74 | 85 | 8 | 7 |  |  |  |  |  |  |  |  | 
9 | COc1cc(C(=O)c2ccc(-c3cccs3)s2)cc(OC)c1OC | 0.53 | 0.46 | 0.3 | 0.43 | 0.47 | 0.8 | 82 |  |  |  | 75 | 8 | 17 |  |  |  |  |  | 
10 | COc1ccccc1-c1ccc(C(=O)c2cc(OC)c(OC)c(OC)c2)s1 | 0.51 | 0.44 | 0.18 | 0.37 | 0.16 | 1.3 | 74 |  |  |  |  |  |  | 62 | 12 | 31 |  |  | 
11 | COc1cc(C(=O)c2ccc(-c3ccccc3C)s2)cc(OC)c1OC | 2.2 | 2.1 | 0.6 | 1.2 | 1.6 | 1.7 | 49 |  |  |  |  |  |  |  |  |  | 85 | 23 | 15
12 | COc1cccc(/C=C/C(=O)c2cc(OC)c(OC)c(OC)c2)c1 | 4.3 | 11 | 3.1 | 2.2 | 3.7 |  |  |  |  |  |  |  |  |  |  |  |  |  | 
